According to ChEMBL document CHEMBL1145798, “Deoxyribonucleoside 2'- or 3'-mixed disulfides: prodrugs to target ribonucleotide reductase and/or to inhibit HIV reverse transcription” (J Med Chem, 2003):
Activity calls are given as the source filed them. The rule behind the calls is not given here.

Tests used:
MOLT-4 = test: Antiproliferative activity was determined against human T-lymphocyte cells -Molt4/C8; type: functional, cell-based
Method in brief: (§1)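 Cytostatic assay on proliferating cell cultures (human CEM, Molt4/C8; murine L1210, FM3A). IC50 is the compound concentration that inhibits cell proliferation by 50%.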

CCRF-CEM [1] = test: Antiproliferative activity was determined against human T-lymphocyte cells-CEM; type: functional, cell-based; method in brief: as §1
[2] = tested on: Human immunodeficiency virus 1; test: Effective concentration against cytopathicity of HIV-1 strain (HTLV IIIB) in CEM cell line; type: functional, organism-based; conditions: Human immunodeficiency virus 1, CCRF-CEM
Method in brief: (§2)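 HIV-1 or HIV-2 (ROD) infected CEM cell cultures. EC50 is the compound concentration that protects cells against virus-induced cytopathicity by 50%.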

[3] = tested on: Human immunodeficiency virus 2; test: Effective concentration against cytopathicity of HIV-2 strain (ROD) in CEM cell line; type: functional, organism-based; conditions: Human immunodeficiency virus 2, CCRF-CEM; method in brief: as §2
FM3A = test: Antiproliferative activity was determined against murine mammary carcinoma cells (FM3A); type: functional, cell-based; conditions: Mus musculus; method in brief: as §1
L1210 = test: Antiproliferative activity was determined against murine leukemia cells (L1210); type: functional, cell-based; conditions: Mus musculus; method in brief: as §1
CCRF-CEM [4] = test: Cytotoxicity was determined towards CEM/SS cells (MTT); type: functional; conditions: Homo sapiens
Method in brief: (§3)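 Cytotoxicity in CEM/SS cells measured by MTT read-out, reported as CC50.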

[5] = tested on: Human immunodeficiency virus 1; test: Inhibitory activity against HIV-1 strain (HTLV IIIB) in MT-4 cell line; type: functional; conditions: Human immunodeficiency virus 1, MT4; read-out: ED50 (the source's name)
CCRF-CEM [6] = test: Concentration required to lower intracellular dATP levels in CEM/SS cells; type: functional, Homo sapiens
Method in brief: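 CEM/SS cells exposed for 24 h at 37 °C across a dose range, then counted. dATP was measured in methanolic cell extracts by an enzymatic assay, elongation of radiolabeled oligonucleotide primers annealed to complementary templates, expressed per million viable cells. IC(dATP-50) is the concentration that depletes intracellular dATP by 50%. Mean ± SD of at least two independent experiments.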

MT4 [7] = test: Effective dose against HIV-1 strain (HTLV IIIB) in MT-4 cell line; Not active; type: functional, cell-based; conditions: Homo sapiens
MT4 [8] = test: Effective dose against HIV-1 strain (HTLV IIIB) in infected MT-4 cell line; type: functional; conditions: Homo sapiens, read-out: ED50 (the source's name)
MT4 [9] = test: Cytotoxicity towards infected MT-4 cell line; type: functional; conditions: Homo sapiens, read-out: CD50 (the source's name)
FM3A (Mus musculus) = test: Antiproliferative activity was determined against murine mammary carcinoma cells (FM3A)
MOLT-4 (Homo sapiens) = test: Antiproliferative activity was determined against human T-lymphocyte cells -Molt4/C8
CCRF-CEM [10] = test: Cytotoxicity was determined towards CEM/SS cells using MTT assay; type: functional; conditions: Homo sapiens; method in brief: as §3

Cc1cn([C@H]2C[C@H](N=[N+]=[N-])[C@@H](CO)O2)c(=O)[nH]c1=O [ZIDOVUDINE]
IC50 (MOLT-4): > 375 µM
IC50 (CCRF-CEM [1]): > 375 µM
EC50 [2]: 0.004 µM

Nc1ccn([C@@H]2O[C@H](CO)C(O)[C@@H]2S)c(=O)n1 (stereo partly drawn)
IC50 (MOLT-4): 650 µM
EC50 [3]: > 340 µM
IC50 (FM3A): > 675 µM
IC50 (CCRF-CEM [1]): 305 µM
EC50 [2]: > 340 µM
IC50 (L1210): 670 µM

CSS[C@H]1C[C@H](n2cc(C)c(=O)[nH]c2=O)O[C@@H]1CO
IC50 (MOLT-4): 25 µM
CC50 (CCRF-CEM [4]): 120 µM
EC50 [3]: 37 µM
IC50 (FM3A): 280 µM
IC50 (CCRF-CEM [1]): 155 µM
EC50 [2]: 10 µM
IC50 (L1210): 37 µM

Nc1ccn([C@H]2C[C@H](S)[C@@H](CO)O2)c(=O)n1
EC50 [5]: 20 µM

CCCSS[C@H]1C(O)[C@@H](CO)O[C@H]1n1ccc(N)nc1=O (stereo partly drawn)
ICdATP-50 (CCRF-CEM [6]): 50 µM

Cc1cn([C@H]2C[C@H](SS[C@H]3C[C@H](n4cc(C)c(O)nc4=O)O[C@@H]3CO)[C@@H](CO)O2)c(=O)nc1O
NA (MT4 [7]): inactive
EC50 (MT4 [8]): 16 µM
IC50 (MOLT-4): 325 µM
CC50 (MT4 [9]): 34 µM
EC50 [3]: 60 µM
IC50 (FM3A): > 390 µM
IC50 (CCRF-CEM [1]): > 390 µM
EC50 [2]: 50 µM
IC50 (L1210): > 390 µM

CSS[C@H]1C(O)[C@@H](CO)O[C@H]1n1ccc(=O)[nH]c1=O (stereo partly drawn)
IC50 (MOLT-4): 220 µM
EC50 [3]: > 65 µM
IC50 (FM3A): > 650 µM
IC50 (CCRF-CEM [1]): 160 µM
EC50 [2]: > 65 µM
IC50 (L1210): 320 µM

C[C@H](Cn1cnc2c(N)ncnc21)OCP(=O)(O)O [TENOFOVIR ANHYDROUS]
IC50 (MOLT-4): > 350 µM
EC50 [3]: 3 µM
IC50 (FM3A): > 350 µM
IC50 (CCRF-CEM [1]): > 350 µM
EC50 [2]: 4.2 µM
IC50 (L1210): > 350 µM

Cc1cn([C@H]2C[C@H](S)[C@@H](CO)O2)c(=O)[nH]c1=O
EC50 [3]: > 390 µM
IC50 (CCRF-CEM [1]): > 770 µM
IC50 (FM3A (Mus musculus)): > 770 µM
IC50 (MOLT-4 (Homo sapiens)): > 770 µM
EC50 [2]: > 390 µM
IC50 (L1210): > 770 µM

CSS[C@H]1C(O)[C@@H](CO)O[C@H]1n1ccc(N)nc1=O (stereo partly drawn)
ICdATP-50 (CCRF-CEM [6]): 50 µM
IC50 (MOLT-4): 255 µM
EC50 [3]: > 65 µM
IC50 (FM3A): > 650 µM
IC50 (CCRF-CEM [1]): 82 µM
EC50 [2]: > 65 µM
CC50 (CCRF-CEM [10]): 330 µM
IC50 (L1210): 350 µM
